In ChEMBL document CHEMBL3352343, “Structure-activity relationships of oxysterol-derived pharmacological chaperones for Niemann-Pick type C1 protein” (Bioorg Med Chem Lett, 2014):

Tested on: T1, NPC1-like intracellular cholesterol transporter 1 (Homo sapiens), Q9UHC9 [I1061T]
T1 sequence (whole entry): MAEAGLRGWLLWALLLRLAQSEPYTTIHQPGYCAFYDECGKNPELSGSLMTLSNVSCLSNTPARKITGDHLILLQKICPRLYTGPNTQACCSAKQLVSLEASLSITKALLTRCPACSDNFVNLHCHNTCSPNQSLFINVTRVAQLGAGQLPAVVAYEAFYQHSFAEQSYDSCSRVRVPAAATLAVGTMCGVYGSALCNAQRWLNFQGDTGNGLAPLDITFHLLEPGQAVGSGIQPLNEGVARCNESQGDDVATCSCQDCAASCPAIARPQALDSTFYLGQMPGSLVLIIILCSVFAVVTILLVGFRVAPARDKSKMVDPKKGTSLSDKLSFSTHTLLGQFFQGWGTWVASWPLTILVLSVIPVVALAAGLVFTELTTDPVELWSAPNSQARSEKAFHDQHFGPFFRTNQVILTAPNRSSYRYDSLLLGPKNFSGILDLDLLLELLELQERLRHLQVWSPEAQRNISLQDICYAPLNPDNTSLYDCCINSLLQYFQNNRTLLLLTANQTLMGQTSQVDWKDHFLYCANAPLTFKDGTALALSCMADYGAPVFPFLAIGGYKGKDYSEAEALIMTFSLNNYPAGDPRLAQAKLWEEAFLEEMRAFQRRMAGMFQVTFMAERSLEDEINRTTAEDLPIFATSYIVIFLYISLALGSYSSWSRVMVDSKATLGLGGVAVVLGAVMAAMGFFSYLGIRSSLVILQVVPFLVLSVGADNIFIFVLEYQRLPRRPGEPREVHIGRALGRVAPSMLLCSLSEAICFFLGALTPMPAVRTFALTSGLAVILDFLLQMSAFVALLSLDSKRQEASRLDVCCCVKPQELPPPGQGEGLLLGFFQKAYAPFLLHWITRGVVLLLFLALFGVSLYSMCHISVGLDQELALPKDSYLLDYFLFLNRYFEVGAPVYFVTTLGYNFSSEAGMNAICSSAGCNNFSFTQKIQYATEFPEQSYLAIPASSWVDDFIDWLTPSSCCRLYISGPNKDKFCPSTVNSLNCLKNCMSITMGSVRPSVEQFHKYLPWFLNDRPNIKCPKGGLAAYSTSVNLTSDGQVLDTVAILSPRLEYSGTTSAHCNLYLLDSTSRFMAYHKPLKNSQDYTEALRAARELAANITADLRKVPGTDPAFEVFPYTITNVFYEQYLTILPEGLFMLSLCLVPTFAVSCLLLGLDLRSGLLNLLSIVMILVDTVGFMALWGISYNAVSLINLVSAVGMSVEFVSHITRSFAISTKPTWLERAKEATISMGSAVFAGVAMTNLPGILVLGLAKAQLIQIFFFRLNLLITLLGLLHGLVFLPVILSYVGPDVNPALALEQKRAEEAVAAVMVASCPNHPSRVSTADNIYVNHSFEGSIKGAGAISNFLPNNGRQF
Experiment: Binding affinity to FLAG/tGFP-tagged NPC1 I1061T mutant (unknown origin) expressed in HEK293 cells assessed as localization after 24 hrs by fluorescence microscopy
Format: cell-based
Procedure, shortened: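 HEK293 cells stably expressing NPC1 I1061T-tGFP were exposed to compound for 24 h, fixed, and nuclei stained with Hoechst 33342. In the images, each cell was scored by tGFP pattern: ER 0, mixed ER+vesicle 0.5, vesicular 1. Scores were averaged to give the vesicular-localization percentage, and EC50 was taken from concentration-response. Data are mean ± standard deviation of three independent experiments.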

## C[C@H](CCCC(C)(C)O)[C@H]1CC[C@H]2[C@@H]3CC=C4C[C@@H](O)CC[C@]4(C)[C@H]3CC[C@]12C
  Activity: Dose-dependent effect
